Active and inactive are the calls of the source. The calls are words filed in the database; no cut-off is given here.
How the values were obtained:
[1] = molecular target: T1, Toll-like receptor 9 (Mus musculus) (UniProt Q9EQU3); assay: Activation of mouse TLR9 expressed in HEK293 cells assessed as NF-kappaB level at 0.1 ug/mL after 18 hrs by reporter gene assay; assay type: cell-based
T1 sequence (whole entry): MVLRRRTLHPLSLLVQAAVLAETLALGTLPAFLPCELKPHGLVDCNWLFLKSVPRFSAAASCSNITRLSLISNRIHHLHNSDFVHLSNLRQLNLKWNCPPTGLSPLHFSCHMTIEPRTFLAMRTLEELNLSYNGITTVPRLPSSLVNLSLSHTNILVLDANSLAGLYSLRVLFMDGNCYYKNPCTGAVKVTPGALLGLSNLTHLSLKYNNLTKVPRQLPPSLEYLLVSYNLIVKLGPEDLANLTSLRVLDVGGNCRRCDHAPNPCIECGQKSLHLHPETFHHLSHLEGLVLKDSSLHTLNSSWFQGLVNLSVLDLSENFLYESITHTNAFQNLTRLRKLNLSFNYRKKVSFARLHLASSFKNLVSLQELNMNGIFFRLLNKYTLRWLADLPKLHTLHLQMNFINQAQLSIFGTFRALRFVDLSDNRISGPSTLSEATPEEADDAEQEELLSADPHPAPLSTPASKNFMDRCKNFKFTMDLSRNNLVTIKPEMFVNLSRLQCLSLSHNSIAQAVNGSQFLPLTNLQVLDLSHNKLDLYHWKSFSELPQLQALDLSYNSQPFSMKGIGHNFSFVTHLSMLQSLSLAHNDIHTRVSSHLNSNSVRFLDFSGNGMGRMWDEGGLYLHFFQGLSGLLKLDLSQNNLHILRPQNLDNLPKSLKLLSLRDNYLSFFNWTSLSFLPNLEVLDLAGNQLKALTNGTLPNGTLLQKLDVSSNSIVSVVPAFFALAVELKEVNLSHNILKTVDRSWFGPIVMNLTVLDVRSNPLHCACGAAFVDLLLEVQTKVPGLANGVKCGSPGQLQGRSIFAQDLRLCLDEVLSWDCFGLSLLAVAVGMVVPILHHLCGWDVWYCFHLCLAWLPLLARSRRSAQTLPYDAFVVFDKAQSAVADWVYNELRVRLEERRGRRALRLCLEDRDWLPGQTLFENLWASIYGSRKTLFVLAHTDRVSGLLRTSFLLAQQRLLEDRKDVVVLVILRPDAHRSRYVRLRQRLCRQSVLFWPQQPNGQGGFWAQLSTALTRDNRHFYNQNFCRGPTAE
Method in brief: (§1)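 HEK293 cells stably expressing mouse TLR9 were transiently transfected with a SEAP reporter for 6 h, then stimulated with ODN at 0.1, 0.3 or 1 μg/mL for 18 h. Reporter expression is given as fold change in NF-κB activity over medium. Representative of two independent experiments.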

[2] = molecular target: T1, Toll-like receptor 9 (Mus musculus); assay: Activation of mouse TLR9 expressed in HEK293 cells assessed as NF-kappaB level at 0.3 ug/mL after 18 hrs by reporter gene assay; assay type: cell-based; method in brief: as §1
[3] = molecular target: T1, Toll-like receptor 9 (Mus musculus); assay: Activation of mouse TLR9 expressed in HEK293 cells assessed as NF-kappaB level at 1 ug/mL after 18 hrs by reporter gene assay; assay type: cell-based; method in brief: as §1
Splenocyte [4] = assay: Immunostimulatory activity in C57BL/6 mouse splenocytes assessed as induction of IL12 secretion at 2 to 10 ug/ml after 24 hrs by sandwich ELISA; assay type: functional, cell-based
Method in brief: (§2)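 C57BL/6 splenocytes (mice 5–8 weeks) at 5 × 10^6 cells/mL in RPMI complete medium. ODNs dissolved in PBS were added and the cells incubated at 37 °C for 24 h. Supernatant IL-12 or IL-6 was measured by sandwich ELISA. Runs were done two or three times, in duplicate per concentration.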

Splenocyte [5] = assay: Immunostimulatory activity in C57BL/6 mouse splenocytes assessed as induction of IL6 secretion at 2 to 10 ug/ml after 24 hrs by sandwich ELISA; assay type: functional, cell-based; method in brief: as §2
Mus musculus [6] = assay: Immunostimulatory activity in C57BL/6 mouse assessed as inhibition of 5'-CTATCTGACGTTCTCTGT-3'-induced MIP-1alpha production in serum at 2 mg/kg, sc administered 24 hrs prior to 5'-CTATCTGACGTTCTCTGT-3' challenge measured after 2 hrs by Luminex multiplex assay; assay type: functional, organism-based; parameters: dose 2 mg/kg
Method in brief: (§3)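 C57BL/6 mice received 2 mg/kg ODN sc in one flank. After 24 h, the TLR9 agonist ODN was given at 0.5 mg/kg sc in the opposite flank. Blood was drawn 2 h later and serum cytokines/chemokines were quantified by Luminex multiplex assay. Percent inhibition was taken against the agonist alone. Representative of three experiments.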

Mus musculus [7] = assay: Immunostimulatory activity in C57BL/6 mouse assessed as inhibition of 5'-CTATCTGACGTTCTCTGT-3'-induced TNFalpha production in serum at 2 mg/kg, sc administered 24 hrs prior to 5'-CTATCTGACGTTCTCTGT-3' challenge measured after 2 hrs by Luminex multiplex assay; assay type: functional, organism-based; parameters: dose 2 mg/kg; method in brief: as §3
Mus musculus [8] = assay: Immunostimulatory activity in C57BL/6 mouse assessed as inhibition of 5'-CTATCTGACGTTCTCTGT-3'-induced IL10 production in serum at 2 mg/kg, sc administered 24 hrs prior to 5'-CTATCTGACGTTCTCTGT-3' challenge measured after 2 hrs by Luminex multiplex assay; assay type: functional, organism-based; parameters: dose 2 mg/kg; method in brief: as §3
Mus musculus [9] = assay: Immunostimulatory activity in C57BL/6 mouse assessed as inhibition of 5'-CTATCTGACGTTCTCTGT-3'-induced MCP1 production in serum at 2 mg/kg, sc administered 24 hrs prior to 5'-CTATCTGACGTTCTCTGT-3' challenge measured after 2 hrs by Luminex multiplex assay; assay type: functional, organism-based; parameters: dose 2 mg/kg; method in brief: as §3
Mus musculus [10] = assay: Immunostimulatory activity in C57BL/6 mouse assessed as inhibition of 5'-CTATCTGACGTTCTCTGT-3'-induced KC production in serum at 2 mg/kg, sc administered 24 hrs prior to 5'-CTATCTGACGTTCTCTGT-3' challenge measured after 2 hrs by Luminex multiplex assay; assay type: functional, organism-based; parameters: dose 2 mg/kg; method in brief: as §3
J774 [11] = assay: Activation of NF-kappaB in mouse J774 cells at 2.5 ug/ml after 1 hr by EMSA; assay type: cell-based
Method in brief: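 Murine J774 macrophages in DMEM with 10% FBS and antibiotics, plated at 5×10^6 cells/well. ODNs were given alone or together for 1 h. For inhibition, the agonist ODN at 0.5 μg/mL was co-incubated with the modified ODN at 2.5 μg/mL. Nuclear extracts were resolved by EMSA on native polyacrylamide gels and read by autoradiography.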

J774 [12] = assay: Inhibition of 5'-CTATCTGACGTTCTCTGT-3'-activated NF-kappaB activity in mouse J774 cells at 2.5 ug/ml after 1 hr by EMSA; assay type: cell-based
Method in brief: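 J774 murine macrophages were grown in DMEM with 10% FBS and antibiotics, plated at 5 × 10^6 cells/well, and co-incubated for 1 h with the agonist ODN (0.5 µg/mL) and test ODN (2.5 µg/mL). Nuclear extracts were prepared and NF-κB binding was analysed by EMSA on native polyacrylamide gels with autoradiography.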

Structure (SMILES)	Activity [1]	Activity [2]	Activity [3]	Activity (Splenocyte [4])	Activity (Splenocyte [5])	Activity (Mus musculus [6])	Activity (Mus musculus [7])	Activity (Mus musculus [8])	Activity (Mus musculus [9])	Activity (Mus musculus [10])	Activity (J774 [11])	Activity (J774 [12])
Cc1cn([C@H]2C[C@H](OP(=O)(S)OC[C@H]3O[C@@H](n4ccc(N)nc4=O)C[C@@H]3OP(=O)(S)OC[C@H]3O[C@@H](n4cc(C)c(=O)[nH]c4=O)C[C@@H]3OP(=O)(S)OC[C@H]3O[C@@H](n4cc(C)c(=O)[nH]c4=O)C[C@@H]3OP(=O)(S)OC[C@H]3O[C@@H](n4ccc(N)nc4=O)C[C@@H]3OP(=O)(S)OC[C@H]3O[C@@H](n4cc(C)c(=O)[nH]c4=O)C[C@@H]3OP(=O)(S)OC[C@H]3O[C@@H](n4ccc(N)nc4=O)C[C@@H]3OP(=O)(S)OC[C@H]3O[C@@H](n4cc(C)c(=O)[nH]c4=O)C[C@@H]3OP(=O)(S)OC[C@H]3O[C@@H](n4cnc5c(=O)[nH]c(N)nc54)C[C@@H]3OP(=O)(S)OC[C@H]3O[C@@H](n4cc(C)c(=O)[nH]c4=O)C[C@@H]3O)[C@@H](COP(=O)(S)O[C@H]3C[C@H](n4cnc5c(N)ncnc54)O[C@@H]3COP(=O)(S)O[C@H]3C[C@H](n4cnc5c(=O)[nH]c(N)nc54)O[C@@H]3COP(=O)(S)O[C@H]3C[C@H](n4cc(C)c(=O)[nH]c4=O)O[C@@H]3COP(=O)(S)O[C@H]3C[C@H](n4ccc(N)nc4=O)O[C@@H]3COP(=O)(S)O[C@H]3C[C@H](n4cc(C)c(=O)[nH]c4=O)O[C@@H]3COP(=O)(S)O[C@H]3C[C@H](n4cnc5c(N)ncnc54)O[C@@H]3COP(=O)(S)O[C@H]3C[C@H](n4cc(C)c(=O)[nH]c4=O)O[C@@H]3COP(=O)(S)O[C@H]3C[C@H](n4ccc(N)nc4=O)O[C@@H]3CO)O2)c(=O)nc1N (some centres not stated)	inactive	inactive	inactive	inactive	inactive	Active	Active	Active	Active	Active		
COC1[C@H](n2cnc3c(N)ncnc32)O[C@H](COP(=O)(S)O[C@H]2C(OC)[C@H](n3cnc4c(=O)[nH]c(N)nc43)O[C@@H]2COP(=O)(S)O[C@H]2C[C@H](n3cc(C)c(=O)[nH]c3=O)O[C@@H]2COP(=O)(S)O[C@H]2C[C@H](n3ccc(N)nc3=O)O[C@@H]2COP(=O)(S)O[C@H]2C[C@H](n3cc(C)c(=O)[nH]c3=O)O[C@@H]2COP(=O)(S)O[C@H]2C[C@H](n3cnc4c(N)ncnc43)O[C@@H]2COP(=O)(S)O[C@H]2C[C@H](n3cc(C)c(=O)[nH]c3=O)O[C@@H]2COP(=O)(S)O[C@H]2C[C@H](n3ccc(N)nc3=O)O[C@@H]2CO)[C@H]1OP(=O)(S)OC[C@H]1O[C@@H](n2ccc(N)nc2=O)C[C@@H]1OP(=O)(S)OC[C@H]1O[C@@H](n2ccc(N)nc2=O)C[C@@H]1OP(=O)(S)OC[C@H]1O[C@@H](n2cc(C)c(=O)[nH]c2=O)C[C@@H]1OP(=O)(S)OC[C@H]1O[C@@H](n2cc(C)c(=O)[nH]c2=O)C[C@@H]1OP(=O)(S)OC[C@H]1O[C@@H](n2ccc(N)nc2=O)C[C@@H]1OP(=O)(S)OC[C@H]1O[C@@H](n2cc(C)c(=O)[nH]c2=O)C[C@@H]1OP(=O)(S)OC[C@H]1O[C@@H](n2ccc(N)nc2=O)C[C@@H]1OP(=O)(S)OC[C@H]1O[C@@H](n2cc(C)c(=O)[nH]c2=O)C[C@@H]1OP(=O)(S)OC[C@H]1O[C@@H](n2cnc3c(=O)[nH]c(N)nc32)C[C@@H]1OP(=O)(S)OC[C@H]1O[C@@H](n2cc(C)c(=O)[nH]c2=O)C[C@@H]1O (some centres not stated)											inactive	inactive

Source: ChEMBL document CHEMBL1152452, “Modifications incorporated in CpG motifs of oligodeoxynucleotides lead to antagonist activity of toll-like receptors 7 and 9” (2009)
